Source: ChEMBL document CHEMBL1649110, “Pharmacodynamics of minocycline against Staphylococcus aureus in an in vitro pharmacokinetic model” (Antimicrob Agents Chemother, 2008)
Values after ≈ are worked out from the molar mass of the structure shown. Active and inactive are the calls of the source. No cut-off for these calls is given here.

What was measured:
[1] = system: Staphylococcus aureus; assay: Bactericidal activity against methicillin-resistant Staphylococcus aureus infected in rabbit at 50 mg/kg of body weight administered every 8 hrs measured after 72 hrs; assay type: functional
[2] = Cmax in simulated human serum in in vitro hollow-fiber PK model at 1 g administered every 12 hrs by fluorescence polarization immunoassay method; assay type: ADME, organism-based; design: dose 1 g; details: in vitro hollow-fiber PK model simulating human serum
In short: (§1)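 Free vancomycin 1 g q12h simulated in a hollow-fiber model at 37°C with 25% Mueller-Hinton broth. […] Dosed into the dosing chamber at 0 and 12 h. Samples were taken at 0, 1, 2, 3, 4, 5, 6, 12 and 24 h, and concentrations measured by fluorescence polarization immunoassay. Triplicate experiments.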

[3] = Tmax in simulated human serum in in vitro hollow-fiber PK model at 1 g administered every 12 hrs; assay type: ADME, cell-free; details: in vitro hollow-fiber PK model simulating human serum; in short: as §1
[4] = Half life in simulated human serum in in vitro hollow-fiber PK model at 1 g administered every 12 hrs; assay type: ADME, cell-free; details: in vitro hollow-fiber PK model simulating human serum; in short: as §1
[5] = system: Staphylococcus aureus; assay: Antibacterial activity against methicillin-resistant Staphylococcus aureus SMH 32985 after 24 hrs by Etest; assay type: functional; details: SMH 32985, 24 h
[6] = system: Staphylococcus aureus; assay: Antibacterial activity against methicillin-resistant Staphylococcus aureus SMH 32024 after 24 hrs by Etest; assay type: functional; details: SMH 32024, 24 h
[7] = system: Staphylococcus aureus; assay: Antibacterial activity against Staphylococcus aureus SMH 26910 after 24 hrs by Etest; assay type: functional; details: SMH 26910, 24 h
[8] = system: Staphylococcus aureus; assay: Bactericidal activity against Staphylococcus aureus assessed as log reduction in bacterial count; assay type: functional
[9] = system: Staphylococcus aureus; assay: Antibacterial activity against Staphylococcus aureus in murine thigh infection model; assay type: functional; details: Thigh muscle
[10] = T>MIC in Staphylococcus aureus infected neutropenic mouse thigh infection model; assay type: functional, Thigh muscle
[11] = system: Staphylococcus aureus; assay: Bactericidal activity against methicillin-resistant Staphylococcus aureus infected in rabbit at 6 mg/kg of body weight administered every 8 hrs measured after 72 hrs; assay type: functional
[12] = T>MIC in Staphylococcus aureus infected rabbit; assay type: functional
[13] = Half life in human serum; assay type: ADME, cell-free
[14] = system: Staphylococcus aureus; assay: Bactericidal activity against Staphylococcus aureus assessed as reduction log reduction in viable bacterial count at 0.5 to 1 times MIC; assay type: functional
[15] = Cmax in simulated human serum in in vitro hollow-fiber PK model at 100 mg administered every 12 hrs; assay type: ADME, organism-based; design: dose 100 mg; details: in vitro hollow-fiber PK model simulating human serum
In short: (§2)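 Samples were taken at 0, 1, 2, 3, 4, 5, 6, 12 and 24 h. Concentrations were measured by bioassay on Penassay seed agar with Bacillus subtilis as indicator. Triplicate runs.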

[16] = Tmax in simulated human serum in in vitro hollow-fiber PK model at 100 mg administered every 12 hrs; assay type: ADME, cell-free; details: in vitro hollow-fiber PK model simulating human serum; in short: as §2
[17] = Half life in simulated human serum in in vitro hollow-fiber PK model at 100 mg administered every 12 hrs; assay type: ADME, cell-free; details: in vitro hollow-fiber PK model simulating human serum; in short: as §2
[18] = system: Staphylococcus aureus; assay: Antibacterial activity against Staphylococcus aureus SMH 31236 after 24 hrs by Etest; assay type: functional; details: SMH 31236, 24 h
[19] = system: Staphylococcus aureus; assay: Antibacterial activity against methicillin-resistant Staphylococcus aureus SMH 32985 infected in in vitro hollow-fiber model assessed as log reduction in viable bacterial count at 100 mg after 12 hrs; assay type: functional
[20] = system: Staphylococcus aureus; assay: Antibacterial activity against methicillin-resistant Staphylococcus aureus SMH 32985 infected in in vitro hollow-fiber model assessed as log reduction in viable bacterial count at 100 mg administered every 12 hrs measured after 24 hrs; assay type: functional
In short: (§3)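 Hollow-fiber model at 37°C, 25% Mueller-Hinton broth, 10^6 CFU/ml inoculum in the peripheral compartment. […] Viable counts on nutrient agar (detection limit 2.0 x 10^2 CFU/ml). Read-out is log change in count at 24 h versus start. Triplicate.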

[21] = system: Staphylococcus aureus; assay: Antibacterial activity against methicillin-resistant Staphylococcus aureus SMH 32024 infected in in vitro hollow-fiber model assessed as log reduction in viable bacterial count at 100 mg after 12 hrs; assay type: functional
[22] = system: Staphylococcus aureus; assay: Antibacterial activity against methicillin-resistant Staphylococcus aureus SMH 32024 infected in in vitro hollow-fiber model assessed as log reduction in viable bacterial count at 100 mg administered every 12 hrs measured after 24 hrs; assay type: functional; in short: as §3
[23] = system: Staphylococcus aureus; assay: Antibacterial activity against Staphylococcus aureus SMH 26910 infected in in vitro hollow-fiber model assessed as log reduction in viable bacterial count at 100 mg after 12 hrs; assay type: functional
In short: (§4)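 Hollow-fiber model at 37°C in 25% Mueller-Hinton broth with a peripheral-compartment inoculum of 10^6 CFU/ml. […] Samples were taken at 0–24 h and counted on nutrient agar (detection limit 2.0 x 10^2 CFU/ml). Run in triplicate.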

[24] = system: Staphylococcus aureus; assay: Antibacterial activity against Staphylococcus aureus SMH 26910 infected in in vitro hollow-fiber model assessed as log reduction in viable bacterial count at 100 mg administered every 12 hrs measured after 24 hrs; assay type: functional; in short: as §4
[25] = system: Staphylococcus aureus; assay: Antibacterial activity against Staphylococcus aureus SMH 31236 infected in in vitro hollow-fiber model assessed as log reduction in viable bacterial count at 100 mg after 12 hrs; assay type: functional; in short: as §4
[26] = system: Staphylococcus aureus; assay: Antibacterial activity against Staphylococcus aureus SMH 31236 infected in in vitro hollow-fiber model assessed as log reduction in viable bacterial count at 100 mg administered every 12 hrs measured after 24 hrs; assay type: functional; in short: as §4
[27] = system: Staphylococcus aureus; assay: AUBKC (24 hrs) in methicillin-resistant Staphylococcus aureus SMH 32985 infected in in vitro hollow-fiber PK model at 100 mg administered every 12 hrs; assay type: functional
In short: (§5)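 Peripheral compartment inoculated to 10^6 CFU/ml. Samples at 0–24 h were spiral-plated on nutrient agar (detection limit 2.0 x 10^2 CFU/ml). Area under the bacterial kill curve was taken over 0–24 h. Triplicate runs.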

[28] = system: Staphylococcus aureus; assay: AUBKC (24 hrs) in methicillin-resistant Staphylococcus aureus SMH 32024 infected in in vitro hollow-fiber PK model at 100 mg administered every 12 hrs; assay type: functional; in short: as §5
[29] = system: Staphylococcus aureus; assay: AUBKC (24 hrs) in […] Staphylococcus aureus SMH 26910 infected in in vitro hollow-fiber PK model at 100 mg administered every 12 hrs; assay type: functional; in short: as §5
[30] = system: Staphylococcus aureus; assay: AUBKC (24 hrs) in methicillin-resistant Staphylococcus aureus SMH 31236 infected in in vitro hollow-fiber PK model at 100 mg administered every 12 hrs; assay type: functional; in short: as §5
[31] = system: Staphylococcus aureus; assay: Ratio of AUC to MIC in methicillin-resistant Staphylococcus aureus infected in in vitro hollow-fiber PK model at 100 mg administered every 12 hrs; assay type: functional
[32] = system: Staphylococcus aureus; assay: Ratio of AUC to MIC in methicillin-resistant Staphylococcus aureus infected in in vitro hollow-fiber PK model at 100 mg after 24 hrs; assay type: functional
[33] = system: Staphylococcus aureus; assay: Ratio of AUC to MIC in methicillin-resistant Staphylococcus aureus infected in in vitro hollow-fiber PK model at 100 mg after 12 hrs; assay type: functional
[34] = system: Staphylococcus aureus; assay: Ratio of AUC to MIC in methicillin-resistant Staphylococcus aureus infected in in vitro hollow-fiber PK model at 100 mg after 8 hrs; assay type: functional
[35] = system: Staphylococcus aureus; assay: Bactericidal activity against Staphylococcus aureus assessed as viable bacterial count at 2 times MIC; assay type: functional
[36] = system: Staphylococcus aureus; assay: Bactericidal activity against Staphylococcus aureus assessed as viable bacterial count at 4 times MIC; assay type: functional
[37] = system: Staphylococcus aureus; assay: Bactericidal activity against Staphylococcus aureus infected in in vitro hollow-fiber PK model at 200 mg administered every 12 hrs; assay type: functional, organism-based
[38] = system: Staphylococcus aureus; assay: Bactericidal activity against Staphylococcus aureus infected in in vitro hollow-fiber PK model at 400 mg administered every 24 hrs; assay type: functional, organism-based
[39] = system: Staphylococcus aureus; assay: Bactericidal activity against Staphylococcus aureus infected in in vitro hollow-fiber PK model at 100 mg administered every 12 hrs; assay type: functional, organism-based
[40] = system: Staphylococcus aureus; assay: Bactericidal activity against Staphylococcus aureus infected in in vitro hollow-fiber PK model at 200 mg administered every 24 hrs; assay type: functional, organism-based
[41] = Cmax in simulated human serum in in vitro hollow-fiber PK model at 600 mg administered every 24 hrs by HPLC; assay type: ADME, organism-based; design: dose 600 mg; details: in vitro hollow-fiber PK model simulating human serum
[42] = Tmax in simulated human serum in in vitro hollow-fiber PK model at 600 mg administered every 24 hrs; assay type: ADME, cell-free; details: in vitro hollow-fiber PK model simulating human serum

CN[C@H](CC(C)C)C(=O)N[C@H]1C(=O)N[C@@H](CC(N)=O)C(=O)N[C@H]2C(=O)N[C@H]3C(=O)N[C@H](C(=O)N[C@H](C(=O)O)c4cc(O)cc(O)c4-c4cc3ccc4O)[C@H](O)c3ccc(c(Cl)c3)Oc3cc2cc(c3O[C@@H]2O[C@H](CO)[C@@H](O)[C@H](O)[C@H]2O[C@H]2C[C@](C)(N)[C@H](O)[C@H](C)O2)Oc2ccc(cc2Cl)[C@H]1O [VANCOMYCIN]
log10 CFU/g [1]: 4.8 log10 CFU/g | Cmax [2]: 15000 ng/mL | Tmax [3]: 1 h | half-life [4]: 6 h | MIC [5]: 1.5 µg/mL (≈ 1.04 µM) | MIC [6]: 1.5 µg/mL (≈ 1.04 µM) | MIC [7]: 1.5 µg/mL (≈ 1.04 µM)

CN(C)c1cc(NC(=O)CNC(C)(C)C)c(O)c2c1C[C@H]1C[C@H]3[C@H](N(C)C)C(O)=C(C(N)=O)C(=O)[C@@]3(O)C(O)=C1C2=O [TIGECYCLINE]
Activity [8]: Active | Log reduction in bacterial count [8]: 2 | MIC [9]: 0.125 µg/mL (≈ 0.213 µM) | fT>MIC [10]: >50%

CN(C)c1ccc(O)c2c1C[C@H]1C[C@H]3[C@H](N(C)C)C(O)=C(C(N)=O)C(=O)[C@@]3(O)C(O)=C1C2=O [MINOCYCLINE]
Log reduction in bacterial count [8]: 1.5 | log10 CFU/g [11]: 5.3 log10 CFU/g | fT>MIC [12]: 100% | half-life [13]: 12 h | FC [14]: 1.5 | Cmax [15]: 600 ng/mL | Tmax [16]: 2.3 h | half-life [17]: 12 h | MIC [5]: 0.04 µg/mL (≈ 0.0874 µM) | MIC [6]: 0.19 µg/mL (≈ 0.415 µM) | MIC [7]: 0.06 µg/mL (≈ 0.131 µM) | MIC [18]: 0.75 µg/mL (≈ 1.64 µM) | FC [19]: 0.5 | FC [20]: 0.8 | FC [21]: 0.8 | FC [22]: 0.2 | FC [23]: 1.9 | FC [24]: 1.4 | FC [25]: 1.6 | FC [26]: 0.1 | fold change (FC) [27]: 79.7 | fold change (FC) [28]: 77.2 | fold change (FC) [29]: 77.6 | fold change (FC) [30]: 98.4 | RatioAUC/MIC [31]: 200 | RatioAUC/MIC [32]: 1.6 | RatioAUC/MIC [33]: 2.1 | RatioAUC/MIC [34]: 1.7

C[C@H]1c2cccc(O)c2C(=O)C2=C(O)[C@]3(O)C(=O)C(C(N)=O)=C(O)[C@@H](N(C)C)[C@@H]3[C@@H](O)[C@@H]21.O [DOXYCYCLINE]
Activity [8]: Active | fold change (FC) [35]: 0.5 | fold change (FC) [36]: 0.5 | Activity [37]: Active | Activity [38]: Active | Activity [39]: Active | Activity [40]: Active

CO[C@H]1/C=C/O[C@@]2(C)Oc3c(C)c(O)c4c(O)c(c(/C=N/N5CCN(C)CC5)c(O)c4c3C2=O)NC(=O)/C(C)=C\C=C\[C@H](C)[C@H](O)[C@@H](C)[C@@H](O)[C@@H](C)[C@H](OC(C)=O)[C@@H]1C [RIFAMPIN]
Cmax [41]: 2000 ng/mL | Tmax [42]: 1.2 h
